In ChEMBL document CHEMBL4177753, “Structural Modification of Natural Product Ganomycin I Leading to Discovery of a α-Glucosidase and HMG-CoA Reductase Dual Inhibitor Improving Obesity and Metabolic Dysfunction in Vivo” (J Med Chem, 2018):
Calls of active or inactive are those of the source. The rule behind the calls is not given here.

Experiments:
[1] = tested on: Mus musculus; assay: Reduction of plasma LPS levels in ob/ob mouse at 3 mg/kg administered daily via oral gavage for 31 days by ELISA relative to vehicle-treated control; assay type: functional; design: scale not given: the % may be the effect or the level left
Procedure, shortened: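 Male ob/ob mice treated daily by gavage (soybean vehicle); plasma LPS and TNF-α quantified by ELISA kits. For antibiotic groups, ob/ob mice first received an oral antibiotic cocktail (ampicillin 1 g/L, vancomycin, neomycin, gentamycin, erythromycin) for three weeks, then 3.0 mg/kg/day; n = 8 per group.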

[2] = tested on: Mus musculus; assay: Hypolipidemic activity in antibiotic-treated ob/ob mouse assessed as decrease in plasma free fatty acid levels at 3 mg/kg administered daily via oral gavage for 3 weeks; assay type: functional, organism-based
Procedure, shortened: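 Male ob/ob mice pretreated three weeks with ampicillin (1 g/L), vancomycin, neomycin, gentamycin and erythromycin. Groups of n = 8 given 3.0 mg/kg/day orally in soybean vehicle versus vehicle. Plasma and hepatic lipids, fasting glucose, OGTT (glucose 2 g/kg after overnight fast) and HbA1c measured.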

[3] = tested on: Selenomonas; assay: Decrease in Selenomonas levels in cecum of ob/ob mouse at 3 mg/kg administered daily via oral gavage for 31 days by 16S rRNA gene high-throughput sequencing method; assay type: functional, organism-based
Procedure, shortened: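 Male ob/ob mice dosed daily by gavage at 1.0 or 3.0 mg/kg, compared with vehicle group. DNA extracted from about 150 mg caecum contents. 16S rRNA V3–V4 region amplified and sequenced on Illumina HiSeq PE250. Community compared by NMDS/MRPP; discriminant taxa identified by LEfSe.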

[4] = tested on: Mus musculus; assay: Antiobesity activity in ob/ob mouse assessed as change in lean mass at 3 mg/kg administered daily via oral gavage for 31 days; assay type: functional, organism-based
Procedure, shortened: (§1)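 Male ob/ob mice, n = 10 per group, grouped by blood glucose and body weight. Daily gavage at 0.3, 1.0 or 3.0 mg/kg in soybean vehicle, with soybean vehicle controls and C57BL/6J controls. Body weight, cumulative food intake, LEE index, fat mass and lean mass recorded. Mean ± SEM, one-way ANOVA with Tukey test.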

[5] = tested on: Mus musculus; assay: Antiobesity activity in ob/ob mouse assessed as reduction in weight gain at 3 mg/kg administered daily via oral gavage for 31 days relative to vehicle-treated control; assay type: functional; design: scale not given: the % may be the effect or the level left; procedure, shortened: as §1
[6] = Cmax in Sprague-Dawley rat at 2 mg/kg, po; assay type: ADME, organism-based; design: dose 2 mg/kg, route oral; conditions: in vivo
Procedure, shortened: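 Male Sprague-Dawley rats (n = 6, 0.21–0.23 kg), single oral dose 2.0 mg/kg. Orbital blood sampled 0–16 h into heparinized tubes. Plasma was protein-precipitated with methanol, with internal standard added. Quantified by UPLC-ESI(+)-QTOF-MS in SIM mode on a C18 column with a methanol/0.3% formic acid water gradient. Linear range 0.54–107 ng/ml.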

[7] = tested on: Lachnospiraceae; assay: Increase in Lachnospiraceae levels in cecum of ob/ob mouse at 1 to 3 mg/kg administered daily via oral gavage for 31 days by 16S rRNA gene high-throughput sequencing method; assay type: functional, organism-based
Procedure, shortened: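 Caecum contents (about 150 mg) from ob/ob mice given 1.0 or 3.0 mg/kg by gavage; DNA extracted, 16S rRNA gene V3-V4 region amplified and sequenced on Illumina HiSeq PE250; community compared with vehicle group by NMDS/MRPP and LEfSe.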

[8] = tested on: Mus musculus; assay: Hypolipidemic activity in ob/ob mouse assessed as decrease in plasma triglyceride levels at 3 mg/kg administered daily via oral gavage for 31 days relative to vehicle-treated control; assay type: functional; design: scale not given: the % may be the effect or the level left
[9] = tested on: Mus musculus; assay: Hypolipidemic activity in ob/ob mouse assessed as decrease in serum AST levels at 0.3 to 3 mg/kg administered daily via oral gavage for 31 days; assay type: functional, organism-based
[10] = tested on: Mus musculus; assay: Hypolipidemic activity in ob/ob mouse assessed as decrease in plasma free fatty acid levels administered daily via oral gavage for 31 days; assay type: functional, organism-based
[11] = tested on: Mus musculus; assay: Upregulation of occludin mRNA expression in ob/ob mouse ileum at 3 mg/kg administered daily via oral gavage for 31 days by RNA-seq analysis; assay type: functional, organism-based
[12] = tested on: Mus musculus; assay: Antiobesity activity in antibiotic-treated ob/ob mouse assessed as reduction in cumulative food intake at 3 mg/kg administered daily via oral gavage for 18 days; assay type: functional, organism-based
Procedure, shortened: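 Male ob/ob mice given drinking water with ampicillin (1 g/L), vancomycin and other antibiotics for three weeks. Groups of n = 8 were dosed at 3.0 mg/kg/day by mouth in soybean vehicle, alongside non-antibiotic ob/ob groups. Weight gain and food intake recorded.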

[13] = tested on: Mus musculus; assay: In vivo inhibition of alpha-glucosidase activity in ob/ob mouse assessed as accumulation of carbohydrate in lower part of small intestine at 3 mg/kg administered daily via oral gavage for 31 days; assay type: functional, organism-based
[14] = tested on: Mus musculus; assay: Upregulation of ZO-1 mRNA expression in ob/ob mouse ileum at 3 mg/kg administered daily via oral gavage for 31 days by RNA-seq analysis; assay type: functional, organism-based
[15] = tested on: Mus musculus; assay: Upregulation of Muc-5 mRNA expression in ob/ob mouse ileum at 3 mg/kg administered daily via oral gavage for 31 days by RNA-seq analysis; assay type: functional, organism-based
[16] = tested on: Mus musculus; assay: Hypolipidemic activity in ob/ob mouse assessed as decrease in hepatocyte ballooning at 3 mg/kg administered daily via oral gavage for 31 days by oil red O staining-based microscopic method; assay type: functional, organism-based
Procedure, shortened: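 Male ob/ob mice dosed by gavage (soybean vehicle); liver and abdominal white adipose tissue fixed in 10% formaldehyde-PBS pH 7.4, paraffin-embedded, sectioned, stained with H&E, Oil Red O or sirius red, and examined by light microscopy.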

[17] = tested on: Mus musculus; assay: Reduction of liver TNF-alpha levels in ob/ob mouse at 3 mg/kg administered daily via oral gavage for 31 days by DAPI staining/immunofluorescence-based confocal microscopic method; assay type: functional, organism-based
Procedure, shortened: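 Liver from ob/ob mice dosed at 3.0 mg/kg by gavage; tissue methanol-fixed, blocked in PBS with 5% BSA, stained with anti-TNFα (1:200) and Alexa Fluor 610 secondary (1:250), nuclei with DAPI; confocal imaging, per-cell TNFα expression quantified.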

[18] = tested on: Mus musculus; assay: Antifibrotic activity in ob/ob mouse assessed as decrease in TGF-beta1 expression in liver at 3 mg/kg administered daily via oral gavage for 31 days by immunohistochemical staining-based microscopic method; assay type: functional, organism-based
[19] = tested on: Mus musculus; assay: Hypolipidemic activity in ob/ob mouse assessed as decrease in liver triglyceride levels at 0.3 to 3 mg/kg administered daily via oral gavage for 31 days; assay type: functional, organism-based
[20] = tested on: Mus musculus; assay: Toxicity in C57BL/6J mouse assessed as effect on survival at 30 mg/kg administered daily via oral gavage for 3 months; assay type: organism-based; conditions: in vivo
Procedure, shortened: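 Long-term safety study in C57BL/6J mice, 20 male and 20 female, sorted by gender, blood glucose and body weight into four groups (n = 10 each). Treated groups of each sex got 30.0 mg/kg daily by oral gavage in soybean vehicle. Vehicle groups got an equal volume of soybean. Dosing ran three months, with behavior, survival, body weight, blood glucose, liver function and organ coefficients recorded.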

[21] = tested on: Mus musculus; assay: Downregulation of Tnfa mRNA expression in ob/ob mouse ileum at 3 mg/kg administered daily via oral gavage for 31 days by RNA-seq analysis; assay type: functional, organism-based
[22] = tested on: Mus musculus; assay: Hypolipidemic activity in ob/ob mouse assessed as decrease in serum ALT levels at 0.3 to 3 mg/kg administered daily via oral gavage for 31 days; assay type: functional, organism-based
[23] = tested on: Mus musculus; assay: Hypolipidemic activity in C57BL/6J DIO mouse assessed as decrease in serum total cholesterol levels at 0.3 to 3 mg/kg administered daily via oral gavage for 5 weeks; assay type: functional, organism-based
Procedure, shortened: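 High-fat-diet male C57BL/6J mice, n = 8 per group, daily gavage at 0.3–3.0 mg/kg in soybean vehicle for 5 weeks. Serum total cholesterol, triglycerides and free fatty acids measured.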

CC(C)=CCC/C(C)=C/CCC1=C[C@H](c2ccc(C(C)(C)C)cc2)OC1=O
Activity [1]: 40.9%
Activity [2]: inactive
Activity [3]: Active
Activity [4]: inactive
Activity [5]: 68%
Cmax [6]: 49.3 ng/mL
Activity [7]: Active
Activity [8]: 47%
Activity [9]: Active
Activity [10]: Dose-dependent effect
Activity [11]: Active
Activity [12]: inactive
inhibition [13]: Active
Activity [14]: Active
Activity [15]: Active
Activity [16]: Active
Activity [17]: Active
Activity [18]: Active
Activity [19]: Active
Activity [20]: Non-Toxic
Activity [21]: Active
Activity [22]: Active
Activity [23]: Active
